# How the values were obtained:
# Format in all cases: functional
# Oryctolagus cuniculus [1] = organism: Oryctolagus cuniculus; test: Tested for its antiviral activity in primary rabbit kidney (PRK) cell cultures inoculated with herpes simplex type 1 virus; range 4-10
# How it was run: (§1)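 Primary rabbit kidney (PRK) cell cultures infected with HSV; inhibition of virus-induced cytopathogenicity scored; ID50 (µg/mL) is concentration reducing cytopathogenicity by 50%; means over three HSV-1 strains (KOS, F, McIntyre) or three HSV-2 strains (Lyons, 196, G), range across strains shown; top concentration 400 µg/mL.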
# Oryctolagus cuniculus [2] = organism: Oryctolagus cuniculus; test: Tested for its antimetabolic activity by measuring the concentration required for [Me-3H] dThd incorporation into host cell DNA by 50%; settings: read-out: ID50 (the source's name)
# How it was run: (§2)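 Primary rabbit kidney (PRK) cell cultures; incorporation of [methyl-3H]thymidine or [2-14C]2'-deoxyuridine into host cell DNA measured in presence of compound; value is concentration (µg/mL) reducing label incorporation by 50%; concentrations up to 400 µg/mL.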
# Oryctolagus cuniculus [3] = organism: Oryctolagus cuniculus; test: Tested for its antiviral activity in primary rabbit kidney (PRK) cell cultures inoculated with vaccinia virus
# Oryctolagus cuniculus [4] = organism: Oryctolagus cuniculus; test: Tested for its antimetabolic activity by measuring the concentration required for [2-14C]- Urd incorporation into host cell DNA by 50%; settings: read-out: ID50 (the source's name); how it was run: as §2
# Oryctolagus cuniculus [5] = organism: Oryctolagus cuniculus; test: Tested for its antiviral activity in primary rabbit kidney (PRK) cell cultures inoculated with herpes simplex type 2 virus; how it was run: as §1
# Oryctolagus cuniculus [6] = organism: Oryctolagus cuniculus; test: Tested for its antiviral activity in primary rabbit kidney (PRK) cell cultures inoculated with herpes simplex type 1 virus; how it was run: as §1
# Oryctolagus cuniculus [7] = organism: Oryctolagus cuniculus; test: Tested for its antiviral activity in primary rabbit kidney (PRK) cell cultures inoculated with herpes simplex type 2 virus; range 0.2-0.4; how it was run: as §1
Structure (SMILES),ID50 (Oryctolagus cuniculus [1]) [µg/mL],IC50 (Oryctolagus cuniculus [2]) [µg/mL],ID50 (Oryctolagus cuniculus [3]) [µg/mL],IC50 (Oryctolagus cuniculus [4]) [µg/mL],ID50 (Oryctolagus cuniculus [5]) [µg/mL],ID50 (Oryctolagus cuniculus [6]) [µg/mL],ID50 (Oryctolagus cuniculus [7]) [µg/mL]
CSCc1cn([C@H]2C[C@H](O)[C@@H](CO)O2)c(=O)[nH]c1=O,6,100,200,> 400,4,–,–
CS(=O)(=O)Cc1cn([C@H]2C[C@H](O)[C@@H](CO)O2)c(=O)[nH]c1=O,–,300,200,> 400,>400,4,–
C[S+]([O-])Cc1cn([C@H]2C[C@H](O)[C@@H](CO)O2)c(=O)[nH]c1=O (some centres not stated),–,–,–,–,>400,>400,–
O=c1[nH]c(=O)n([C@H]2C[C@H](O)[C@@H](CO)O2)cc1I [IDOXURIDINE],–,2.5,0.2,1.2,–,0.15,0.3

# — ChEMBL document CHEMBL1121399, “Synthesis of 5-[(methylthio)methyl]-2'-deoxyuridine, the corresponding sulfoxide and sulfone, and their 5'-phosphates: antiviral effects and thymidylate synthetase inhibition” (1980)
